Active and inactive are the calls of the source. The calls are words filed in the database; no cut-off is given here.
What was measured:
[1] = system: MRC5; experiment: Cytotoxicity against human MRC5 cells assessed as reduction in cell viability after 72 hrs by MTT assay; assay type: cell-based; conditions: MRC5, 72 h
[2] = system: K562; experiment: Potency index, ratio of doxorubicin IC50 to compound IC50 for human K562 cells; assay type: functional
[3] = system: HeLa; experiment: Cytotoxicity against human HeLa cells assessed as reduction in cell viability after 72 hrs by MTT assay; assay type: functional, cell-based
[4] = system: MDA-MB-231; experiment: Cytotoxicity against human MDA-MB-231 cells assessed as reduction in cell viability after 72 hrs by MTT assay; assay type: functional, cell-based; conditions: MDA-MB-231, 72 h
[5] = system: MCF7; experiment: Cytotoxicity against human MCF7 cells assessed as reduction in cell viability after 72 hrs by MTT assay; assay type: functional, cell-based; conditions: MCF7, 72 h
[6] = system: Raji; experiment: Cytotoxicity against human Raji cells assessed as reduction in cell viability after 72 hrs by MTT assay; assay type: functional, cell-based
[7] = system: Jurkat; experiment: Cytotoxicity against human Jurkat cells assessed as reduction in cell viability after 72 hrs by MTT assay; assay type: functional, cell-based
[8] = system: HL-60; experiment: Cytotoxicity against human HL60 cells assessed as reduction in cell viability after 72 hrs by MTT assay; assay type: functional, cell-based; conditions: HL-60, 72 h
[9] = system: K562; experiment: Cytotoxicity against human K562 cells assessed as reduction in cell viability after 72 hrs by MTT assay; assay type: functional, cell-based; conditions: K562, 72 h
[10] = system: A549; experiment: Cytotoxicity against human A549 cells assessed as reduction in cell viability after 72 hrs by MTT assay; assay type: functional, cell-based; conditions: A549, 72 h
[11] = system: K562; experiment: Cell cycle arrest in human K562 cells assessed as accumulation at sub G1 phase at IC50 after 72 hrs by propidium iodide staining based flow cytometry (reference value: 1.48%); assay type: functional
[12] = system: K562; experiment: Cell cycle arrest in human K562 cells assessed as accumulation at G0/G1 phase at IC50 after 72 hrs by propidium iodide staining based flow cytometry (reference value: 38.48%); assay type: functional
[13] = system: K562; experiment: Cell cycle arrest in human K562 cells assessed as accumulation at S phase at IC50 after 72 hrs by propidium iodide staining based flow cytometry (reference value: 41.03%); assay type: functional
[14] = system: K562; experiment: Cell cycle arrest in human K562 cells assessed as accumulation at G2/M phase at IC50 after 72 hrs by propidium iodide staining based flow cytometry (reference value: 19.01%); assay type: functional
[15] = system: K562; experiment: Induction of apoptosis in human K562 cells assessed as specific apoptosis by Annexin V-FITC/propidium iodide staining based flow cytometry; assay type: functional; design: concentration or dose not given beside the values
[16] = system: K562; experiment: Induction of apoptosis in human K562 cells assessed as specific necrosis by Annexin V-FITC/propidium iodide staining based flow cytometry; assay type: functional; design: concentration or dose not given beside the values
[17] = system: K562; experiment: Induction of apoptosis in human K562 cells assessed as decrease in Bcl-2 expression level by Western blot analysis; assay type: functional, cell-based
Procedure, shortened: (§1)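 Western blot of treated K562 cells for Bcl-2, Bax, activated caspase 3 and cleaved PARP (85 kDa fragment). Blots developed by ECL, with band expression quantified by densitometry against an untreated control sample.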

[18] = system: K562; experiment: Induction of apoptosis in human K562 cells assessed as increase in Bax expression level by Western blot analysis; assay type: functional, cell-based; procedure, shortened: as §1
[19] = system: K562; experiment: Induction of apoptosis in human K562 cells assessed as increase in caspase 3 expression level by Western blot analysis; assay type: functional, cell-based; procedure, shortened: as §1
[20] = system: K562; experiment: Induction of apoptosis in human K562 cells assessed as increase in cleaved PARP expression level by Western blot analysis; assay type: functional, cell-based; procedure, shortened: as §1
[21] = system: K562; experiment: Cell cycle arrest in human K562 cells assessed as total cell levels at G0/G1 phase at IC50 after 72 hrs by propidium iodide staining based flow cytometry (reference value: 39.97%); assay type: functional
[22] = system: K562; experiment: Cell cycle arrest in human K562 cells assessed as total cell levels at S phase at IC50 after 72 hrs by propidium iodide staining based flow cytometry (reference value: 36.49%); assay type: functional
[23] = system: K562; experiment: Cell cycle arrest in human K562 cells assessed as total cell levels at G2/M phase at IC50 after 72 hrs by propidium iodide staining based flow cytometry (reference value: 14.31%); assay type: functional
[24] = system: K562; experiment: Cell cycle arrest in human K562 cells assessed as total cell levels at M4 phase at IC50 after 72 hrs by propidium iodide staining based flow cytometry (reference value: 0.50%); assay type: functional
[25] = system: K562; experiment: Induction of apoptosis in human K562 cells assessed as gated necrotic cells by Annexin V-FITC/propidium iodide staining based flow cytometry (reference value: 0.24%); assay type: functional
[26] = system: K562; experiment: Induction of apoptosis in human K562 cells assessed as gated late apoptotic cells by Annexin V-FITC/propidium iodide staining based flow cytometry (reference value: 0.88%); assay type: functional
[27] = system: K562; experiment: Induction of apoptosis in human K562 cells assessed as gated viable cells by Annexin V-FITC/propidium iodide staining based flow cytometry (reference value: 95.78%); assay type: functional
[28] = system: K562; experiment: Induction of apoptosis in human K562 cells assessed as gated early apoptotic cells by Annexin V-FITC/propidium iodide staining based flow cytometry (reference value: 3.18%); assay type: functional
[29] = system: K562; experiment: Induction of apoptosis in human K562 cells assessed as total necrotic cells by Annexin V-FITC/propidium iodide staining based flow cytometry (reference value: 0.23%); assay type: functional
[30] = system: K562; experiment: Induction of apoptosis in human K562 cells assessed as total late apoptotic cells by Annexin V-FITC/propidium iodide staining based flow cytometry (reference value: 0.77%); assay type: functional
[31] = system: K562; experiment: Induction of apoptosis in human K562 cells assessed as total viable cells by Annexin V-FITC/propidium iodide staining based flow cytometry (reference value: 92.45%); assay type: functional
[32] = system: K562; experiment: Induction of apoptosis in human K562 cells assessed as total early apoptotic cells by Annexin V-FITC/propidium iodide staining based flow cytometry (reference value: 3.07%); assay type: functional

| SMILES | IC50 [1] [nM] | IC50 [3] [nM] | IC50 [4] [nM] | IC50 [5] [nM] | IC50 [6] [nM] | IC50 [7] [nM] | IC50 [8] [nM] | IC50 [9] [nM] | IC50 [10] [nM] | Activity [11] [%] | Activity [12] [%] | Activity [13] [%] | Activity [14] [%] | Activity [15] [%] | Activity [16] [%] | Activity [17] | Activity [18] | Activity [19] | Activity [20] | Activity [21] [%] | other results |
| --- | --- | --- | --- | --- | --- | --- | --- | --- | --- | --- | --- | --- | --- | --- | --- | --- | --- | --- | --- | --- | --- |
| O=C1C=C[C@]2(C[C@H](O)[C@@H](c3ccccc3)O2)O1 | > 100000 | 340 | 1890 | 11600 | 2340 | 210 | 1060 | 120 | 29000 | 1.6 | 32.52 | 59.02 | 6.86 | 22.6 | 1.08 | Active | inactive | Active | Active | 25.97 | Ratio IC50 [2]: 2; Activity [22]: 47.93%; Activity [23]: 5.47%; Activity [24]: 1.26%; Activity [25]: 5.02%; Activity [26]: 16.8%; Activity [27]: 69.31%; Activity [28]: 8.88%; Activity [29]: 1.21%; Activity [30]: 4.05%; Activity [31]: 16.71%; Activity [32]: 2.14% |
| O=C1C=C[C@@]2(C[C@H](OC(=O)/C=C/c3ccc(F)cc3)[C@H](c3ccccc3)O2)O1 | > 100000 | 8450 | 7540 | 2310 | 5370 | 4630 | 1020 | 5360 | 1170 | 3.99 | 37.01 | 30.34 | 28.66 | 18.71 | 1.22 | Active | inactive | Active | Active | 34.22 | Activity [22]: 28.54%; Activity [23]: 26.5%; Activity [24]: 3.69%; Activity [25]: 2.81%; Activity [26]: 1.51%; Activity [27]: 75.24%; Activity [28]: 20.44%; Activity [29]: 1.57%; Activity [30]: 0.75%; Activity [31]: 70.05%; Activity [32]: 10% |
